Measured values from different studies.
Target: Serine/threonine-protein kinase PLK2 (PLK2, Homo sapiens, UniProt Q9NYY3)

| SMILES | effect on | action | technique | concentration | quantity | result |
| --- | --- | --- | --- | --- | --- | --- |
| CCCS(=O)(=O)Nc1ccc(F)c(C(=O)c2c[nH]c3ncc(-c4ccc(Cl)cc4)cc23)c1F | enzyme activity | inhibitor |  | 1 µM | inhibition | < 10% |
| Cc1ccc(NC(=O)c2ccc(C)c(C(F)(F)F)c2)cc1C#Cc1nn(C2CCC(O)CC2)c2ncnc(N)c12 (stereo not drawn) | cell-free assay |  |  | 10 µM | remaining signal | 109% |
| C[S+]([O-])c1ccc(-c2nc(-c3ccncc3)c(-c3ccc(F)cc3)[nH]2)cc1 (stereo not drawn) | cell-free assay |  |  | 0.5 µM | remaining signal | 95.6% |
| O=C(Nc1cnn(-c2csc(C(=O)NC3COC3)c2)c1)Nc1c(F)cccc1Cl | enzyme activity | inhibitor |  | 5 µM | remaining activity | 100% |
| CC(=O)C1=C(C)N(c2cccc(C(F)(F)F)c2)C(=O)N[C@@H]1c1ccc(C#N)nc1 | cell-free assay |  | competition with immobilised ligand | 1 µM | remaining binding | 97.8% |
| CN(C)c1nccc(-c2cnc3ncccn23)n1 | binding |  |  | 1 µM | remaining binding | 66% |
| CC(C)(C)c1nc(-c2cccc(NS(=O)(=O)c3c(F)cccc3F)c2F)c(-c2ccnc(N)n2)s1 | enzyme activity | inhibitor | radiometric | 1 µM | remaining activity | 94% |
| COc1cc(-c2cn(C3CCc4c(F)cccc4N(CC(F)(F)F)C3=O)nn2)ccc1-n1cnc(C)c1 (stereo not drawn) | cell-free assay |  | competition with immobilised ligand | 1 µM | remaining binding | 100% |
| CCOc1cc(-c2nncn2C)ccc1Nc1ncc2cc(C)nc(NCC(C)(C)C)c2n1 | enzyme activity | inhibitor | FRET | 1 µM | inhibition | < 15% |
| Cc1cc(NC(=O)c2cccc3cc(-c4cccc5[nH]nc(N)c45)ccc23)ccc1F | enzyme activity | inhibitor |  | 0.1 µM | activity vs control | 91% |
| O=C1NC(=O)c2cc(Nc3ccc(F)cc3)c(Nc3ccc(F)cc3)cc21 | cell-free assay |  |  | 0.5 µM | remaining signal | 99.6% |
| O=C(O)c1cc(-c2ccc(C3CCNCC3)cc2)c2ccc(-c3ccc(C(F)(F)F)cc3)cc2c1 | cell-free assay |  | competition with immobilised ligand | 1 µM | remaining binding | 100% |
| Cc1ccc(C(=O)Nc2ccc(CN3CCN(C)CC3)c(C(F)(F)F)c2)cc1C#Cc1cnc2cccnn12 | enzyme activity | inhibitor |  | 23.5 nM | remaining activity | 94% |
| COc1cc2ncnc(Nc3ccc(Oc4ccccc4)c(C)c3C)c2cc1OC | enzyme activity | inhibitor |  | 1 µM | inhibition | 1% |
| COc1cc(-c2cn(C3CCc4ccccc4N(CC(F)(F)F)C3=O)nn2)ccc1-n1ccc(C)n1 (stereo not drawn) | cell-free assay |  | competition with immobilised ligand | 1 µM | remaining binding | 100% |
| COc1cc2c(Nc3ccc(Br)cc3F)ncnc2cc1OCC1CCN(C)CC1 | cell-free assay |  |  | 0.5 µM | remaining signal | 103% |
| CC/C(=N\NC(=O)NCc1cccc(O)c1)c1ccc(O)c(C)c1O | enzyme activity | inhibitor |  | 0.1 µM | inhibition | 1.3% |
| CCN(CC)CCNC(=O)c1c(C)[nH]c(/C=C2\C(=O)Nc3ccc(F)cc32)c1C | enzyme activity | inhibitor |  | 0.3 µM | inhibition | -2% |
| CO[C@@H](C)c1c(Nc2ccc([C@@H](N(C)C(=O)C3CCS(=O)(=O)CC3)C(F)(F)F)cc2)cnc2cc(Cl)nn12 | cell-free assay |  | competition with immobilised ligand | 1 µM | remaining binding | 100% |
| CNC(=O)c1cc(Oc2ccc(NC(=O)Nc3ccc(Cl)c(C(F)(F)F)c3)cc2)ccn1 | enzyme activity | inhibitor |  | 10 µM | inhibition | 15% |
| O=C1CCc2cc(Nc3cc(OC4CCOCC4)c([N+](=O)[O-])cc3Cl)ccc2N1 | cell-free assay |  | competition with immobilised ligand | 1 µM | remaining binding | 92% |
| Cc1ccc(Nc2nccc(N(C)c3ccc4c(C)n(C)nc4c3)n2)cc1S(N)(=O)=O | enzyme activity | inhibitor |  | 10 µM | inhibition | -4% |
| CCCCN(CCCC)C(=O)CN1C[C@H](c2cc(OC)c3c(c2)OCO3)[C@@H](C(=O)O)[C@@H]1CC(C)(C)CCC | cell-free assay |  | competition with immobilised ligand | 1 µM | remaining binding | 67.1% |
| CC(C)(O)[C@H]1CC[C@H](Nc2ccc3ncc(-c4cccc(C(F)(F)F)c4)n3n2)CC1 | enzyme activity | inhibitor |  | 1 µM | remaining activity | 93.5% |
